Where “and” joins values, the source holds several entries; their conditions need not be identical. Equal entries are not always repeated.
Biological target: T1, HPA (Helix pomatia, UniProt Q2F1K8)
T1 sequence (Q2F1K8 20-121): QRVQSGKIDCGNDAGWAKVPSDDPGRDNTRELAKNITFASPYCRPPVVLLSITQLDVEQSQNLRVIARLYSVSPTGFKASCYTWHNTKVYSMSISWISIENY
Assay: Fluorescent microarray competition: Alexa Fluor 647-labeled HPA
Format: biochemical
Conditions: IC50,microarray (μM); SEM
Outline: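 Glycoconjugates spotted in triplicate on NHS-coated glass slides from PBS pH 8.5 with 5% glycerol. Slides held 17−20 h at 70% humidity, then blocked 1 h at 37 °C in ethanolamine/boric acid/Tween 20 buffer pH 8.5. Probing in 16-well masks under slow agitation, then Tween-PBS washes. Scanned at 635 nm excitation. Mean fluorescence fitted against log competitor concentration.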

Compound: CC(=O)N[C@H]1C(O)O[C@H](CO)[C@H](O)[C@@H]1O (stereo partly drawn) [GalNAc, N-acetyl-D-galactosamine]
- IC50: 180 µM and 301 µM and 687 µM and 449 µM

From paper PMC6210076 (ACS Omega, 2018)
